From ChEMBL document CHEMBL1139743, “Synthesis and antihyperlipidemic activity of novel glycosyl fructose derivatives” (2006)

Legend:
Type in all cases: functional, Mesocricetus auratus
Syrian golden hamster [1] = test: Antihyperlipidemic activity measured by glycerol level in golden syrian hamster at 100 mg/kg, po
Summary of the method: (§1)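 High-fat-diet hyperlipidemic male golden Syrian hamsters (120–130 g, n=8 per group) were dosed orally in water vehicle on days 4–10; water-only HFD hamsters served as controls. On day 10, nonfasted blood was drawn into tubes containing 120 µL NaF (4.5 mg/mL) and chilled to 0 C for 15 min. Glycerol and free fatty acids were assayed in this NaF plasma on a clinical chemistry analyser.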

Syrian golden hamster [2] = test: Antihyperlipidemic activity measured by HDL/total cholesterol ratio in golden syrian hamster at 100 mg/kg, po
Summary of the method: (§2)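 Male golden Syrian hamsters (120–130 g), 8 per group, made hyperlipidemic on high fat diet with free access to diet and water throughout. Compound given orally in water from day 4 to day 10 (7 days); HFD hamsters given water only served as controls. On day 10, blood from nonfasted animals was drawn and cooled to 0 C for 15 min. Triglycerides, total cholesterol and HDL cholesterol were measured the same day in plasma without NaF using enzymatic kits.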

Syrian golden hamster [3] = test: Antihyperlipidemic activity measured by increase in free fatty acid level in golden syrian hamster at 100 mg/kg, po relative to control; summary of the method: as §1
Syrian golden hamster [4] = test: Antihyperlipidemic activity measured by HDL level in golden syrian hamster at 100 mg/kg, po; summary of the method: as §2
Syrian golden hamster [5] = test: Antihyperlipidemic activity measured by decrease in triglyceride level in golden syrian hamster at 100 mg/kg, po relative to control; parameters: scale not given: the % may be the effect or the level left; summary of the method: as §2
Syrian golden hamster [6] = test: Antihyperlipidemic activity measured by triglyceride level in golden syrian hamster at 100 mg/kg, po; summary of the method: as §2
Syrian golden hamster [7] = test: Antihyperlipidemic activity measured by increase in glycerol level in golden syrian hamster at 100 mg/kg, po relative to control; summary of the method: as §1
Syrian golden hamster [8] = test: Antihyperlipidemic activity measured by cholesterol level in golden syrian hamster at 100 mg/kg, po; summary of the method: as §2
Syrian golden hamster [9] = test: Antihyperlipidemic activity measured by increase in HDL/total cholesterol ratio in golden syrian hamster at 100 mg/kg, po relative to control; summary of the method: as §2
Syrian golden hamster [10] = test: Antihyperlipidemic activity measured by decrease in cholesterol level in golden syrian hamster at 100 mg/kg, po relative to control; parameters: scale not given: the % may be the effect or the level left; summary of the method: as §2
Syrian golden hamster [11] = test: Antihyperlipidemic activity measured by free fatty acid level in golden syrian hamster at 100 mg/kg, po; summary of the method: as §1
Syrian golden hamster [12] = test: Antihyperlipidemic activity measured by decrease in HDL/total cholesterol ratio in golden syrian hamster at 25 mg/kg relative to control; parameters: scale not given: the % may be the effect or the level left; summary of the method: as §2
Syrian golden hamster [13] = test: Antihyperlipidemic activity measured by HDL/total cholesterol ratio in golden syrian hamster at 25 mg/kg; summary of the method: as §2
Syrian golden hamster [14] = test: Antihyperlipidemic activity measured by decrease in triglyceride level in golden syrian hamster at 25 mg/kg relative to control; parameters: scale not given: the % may be the effect or the level left; summary of the method: as §2
Syrian golden hamster [15] = test: Antihyperlipidemic activity measured by decrease in HDL level in golden syrian hamster at 25 mg/kg relative to control; parameters: scale not given: the % may be the effect or the level left; summary of the method: as §2
Syrian golden hamster [16] = test: Antihyperlipidemic activity measured by triglyceride level in golden syrian hamster at 25 mg/kg; summary of the method: as §2
Syrian golden hamster [17] = test: Antihyperlipidemic activity measured by decrease in glycerol level in golden syrian hamster at 25 mg/kg relative to control; parameters: scale not given: the % may be the effect or the level left; summary of the method: as §1
Syrian golden hamster [18] = test: Antihyperlipidemic activity measured by increase in HDL level in golden syrian hamster at 100 mg/kg, po relative to control; summary of the method: as §2
Syrian golden hamster [19] = test: Antihyperlipidemic activity measured by cholesterol level in golden syrian hamster at 25 mg/kg; summary of the method: as §2
Syrian golden hamster [20] = test: Antihyperlipidemic activity measured by HDL level in golden syrian hamster at 25 mg/kg; summary of the method: as §2
Syrian golden hamster [21] = test: Antihyperlipidemic activity measured by decrease in cholesterol level in golden syrian hamster at 25 mg/kg relative to control; parameters: scale not given: the % may be the effect or the level left; summary of the method: as §2
Syrian golden hamster [22] = test: Antihyperlipidemic activity measured by free fatty acid level in golden syrian hamster at 25 mg/kg; summary of the method: as §1
Syrian golden hamster [23] = test: Antihyperlipidemic activity measured by glycerol level in golden syrian hamster at 25 mg/kg; summary of the method: as §1
Syrian golden hamster [24] = test: Antihyperlipidemic activity measured by decrease in glycerol level in golden syrian hamster at 100 mg/kg, po relative to control; parameters: scale not given: the % may be the effect or the level left; summary of the method: as §1
Syrian golden hamster [25] = test: Antihyperlipidemic activity measured by decrease in free fatty acid level in golden syrian hamster at 25 mg/kg relative to control; parameters: scale not given: the % may be the effect or the level left; summary of the method: as §1
Syrian golden hamster [26] = test: Antihyperlipidemic activity measured by decrease in free fatty acid level in golden syrian hamster at 100 mg/kg, po relative to control; parameters: scale not given: the % may be the effect or the level left; summary of the method: as §1
Syrian golden hamster [27] = test: Antihyperlipidemic activity measured by increase in cholesterol level in golden syrian hamster at 100 mg/kg, po relative to control; summary of the method: as §2
Syrian golden hamster [28] = test: Antihyperlipidemic activity measured by increase in triglyceride level in golden syrian hamster at 100 mg/kg, po relative to control; summary of the method: as §2

Row | Compound | Activity (Syrian golden hamster [1]) | Ratio (Syrian golden hamster [2]) | Activity (Syrian golden hamster [4]) | Activity (Syrian golden hamster [5]) | Activity (Syrian golden hamster [6]) | Activity (Syrian golden hamster [7]) | Activity (Syrian golden hamster [8]) | Activity (Syrian golden hamster [9]) | Activity (Syrian golden hamster [10]) | Activity (Syrian golden hamster [11]) | Activity (Syrian golden hamster [18]) | Activity (Syrian golden hamster [24]) | Activity (Syrian golden hamster [26]) | Activity (Syrian golden hamster [27]) | also measured
1 | OC[C@H]1O[C@](O)(CO)[C@@H](O[C@@H]2OC[C@@H](O)[C@@H](O)[C@H]2O)[C@@H]1O | 0.99 mM | 0.35 | 3.14 mM | 9% | 13.09 mM | 18% | 8.9 mM | 31% | 23% | 924.84 µM | – | – | – | – | Activity (Syrian golden hamster [3]): 28%
2 | OC[C@H]1O[C@](O)(CO)[C@@H](O[C@@H]2O[C@H](CO)[C@@H](O[C@@H]3O[C@H](CO)[C@@H](O)[C@H](O)[C@H]3O)[C@H](O)[C@H]2O)[C@@H]1O | 0.81 mM | 0.34 | 3.4 mM | 58% | 6.09 mM | – | 9.79 mM | 29% | 15% | 726.03 µM | 10% | 4% | – | – | Activity (Syrian golden hamster [12]): 11%; Ratio (Syrian golden hamster [13]): 0.24; Activity (Syrian golden hamster [14]): 29%; Activity (Syrian golden hamster [15]): 15%; Activity (Syrian golden hamster [16]): 10.23 mM; Activity (Syrian golden hamster [17]): 8%; Activity (Syrian golden hamster [19]): 10.97 mM; Activity (Syrian golden hamster [20]): 2.64 mM; Activity (Syrian golden hamster [21]): 5%; Activity (Syrian golden hamster [22]): 0.648 mM; Activity (Syrian golden hamster [23]): 0.77 mM; Activity (Syrian golden hamster [25]): 10%
3 | OC[C@H]1O[C@](O)(CO)[C@@H](O[C@@H]2OC[C@@H](O)[C@H](O)[C@H]2O)[C@@H]1O | 0.61 mM | 0.27 | 3.26 mM | 30% | 10.08 mM | – | 12 mM | – | – | 692.34 µM | 5% | 28% | 4% | – | –
4 | OC[C@H]1O[C@](O)(CO)[C@@H](O[C@H]2O[C@H](CO)[C@@H](O)[C@H](O)[C@@H]2O)[C@@H]1O | 0.66 mM | 0.28 | 4.33 mM | 29% | 10.16 mM | – | 15.26 mM | 5% | – | 510.7 µM | 40% | 21% | 30% | 32% | –
5 | OC[C@H]1O[C@](O)(CO)[C@@H](O[C@H]2OC[C@@H](O)[C@@H](O)[C@@H]2O)[C@@H]1O | 1 mM | 0.29 | 3.49 mM | – | 15.26 mM | 19% | 12.04 mM | 7% | – | 708.69 µM | 13% | – | – | 4% | Activity (Syrian golden hamster [28]): 6%
